Converted amounts (≈) assume the structure as drawn. The source made the active and inactive calls. No cut-off for these calls is given here.
Assays:
[1] = target: T1, 1-deoxy-D-xylulose 5-phosphate reductoisomerase (Mycobacterium tuberculosis) (UniProt P9WNS1); test: Inhibition of Mycobacterium tuberculosis DXR expressed in Escherichia coli BL21 CodonPlus (DE3)-RIL cells assessed as remaining activity using DOXP as substrate at 100 uM in presence of NADPH by UV-visible spectrophotometry relative to control
T1 sequence (whole entry): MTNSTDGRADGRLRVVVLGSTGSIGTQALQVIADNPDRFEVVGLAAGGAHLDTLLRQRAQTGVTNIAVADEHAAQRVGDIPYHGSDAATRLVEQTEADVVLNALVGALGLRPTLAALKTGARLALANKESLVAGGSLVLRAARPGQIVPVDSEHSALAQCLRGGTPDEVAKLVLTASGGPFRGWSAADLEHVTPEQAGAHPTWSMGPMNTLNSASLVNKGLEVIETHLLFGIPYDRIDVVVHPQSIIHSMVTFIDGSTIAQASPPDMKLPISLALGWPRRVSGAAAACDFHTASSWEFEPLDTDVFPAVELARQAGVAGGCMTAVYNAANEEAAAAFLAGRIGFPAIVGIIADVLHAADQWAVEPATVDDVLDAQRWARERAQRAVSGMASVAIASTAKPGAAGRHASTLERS
Method in brief: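 Recombinant MtbDXR (pET101/D-TOPO in E. coli BL21 CodonPlus (DE3)-RIL, IMAC-purified) at 0.89 µM in 100 mM MES pH 6.5, 25 mM MgCl2, 150 µM NADPH, 47 µM DOXP, 37 °C. Inhibitor was tested at a single 100 µM. NADPH oxidation was followed at 340 nm, and percent remaining activity was reported. Technical duplicates.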

Plasmodium falciparum [2] = test: Antiplasmodial activity against Plasmodium falciparum E1-C12 harboring with had1 mutation assessed as reduction in parasite growth by measuring DNA content after 3 days by PicoGreen staining based FLUOstar omega microplate reader analysis; type: functional, organism-based; settings: time 3.0 day
Method in brief: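 E1-C12 (had1) parasites, asynchronous, at 2% hematocrit in RPMI-1640/0.5% Albumax with hypoxanthine, under 5% O2/5% CO2/90% N2 at 37 °C. Started at 0.5% parasitemia and dosed at 1.2 nM–492.4 µM. After 3 days, DNA was stained with PicoGreen (ex 485/em 528). IC50 came from a 4-parameter fit; technical duplicates, biological triplicates.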

[3] = test system: Mycobacterium tuberculosis; test: Antibacterial activity against Mycobacterium tuberculosis H37Rv assessed as reduction in bacterial growth incubated for 2 weeks by macroscopic plate reader analysis; type: functional; settings: 336 h
Method in brief: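 H37Rv grown in 7H9 broth with 0.08% NaCl, 0.4% glucose, 0.05% casitone and 0.05% tyloxapol, then diluted 1:500. Compounds were made as 20 mg/mL DMSO stocks and run as eleven 2-fold serial dilutions. Plates were held 2 weeks at 37 °C and MIC99 was read macroscopically. Three independent measurements.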

[4] = Cytotoxicity against human HepG2 cells assessed as reduction in cell viability after 24 hrs by Cell Titer Glo assay; type: toxicity, cell-based
Method in brief: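 HepG2 cells in DMEM with 4 mM L-glutamine and 4.5 g/L glucose, trypsinized and plated from a 4×10^5 cells/mL suspension. Compounds were tested as two-fold dilutions from 100 to 0.1 µg/mL, with a DMSO-only control, in duplicate. After 24 h at 37 °C, 5% CO2, CellTiter-Glo luminescence was read after 20 min in the dark.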

Plasmodium falciparum [5] = test: Antiplasmodial activity against Plasmodium falciparum 3D7 assessed as reduction in parasite growth by measuring DNA content after 3 days by PicoGreen staining based FLUOstar omega microplate reader analysis; type: functional, organism-based; settings: 3D7, 72 h
Method in brief: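 Asynchronous cultures in 2% hematocrit, RPMI-1640 complete medium with 0.5% Albumax, under 5% O2/5% CO2/90% N2 at 37 °C. Diluted to 0.5% parasitemia, inhibitors 1.2 nM to 492.4 µM added at start. Growth read after 3 days as DNA content by PicoGreen fluorescence (485/528 nm). IC50 from 4-parameter nonlinear regression; technical duplicate, biological triplicate.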

[6] = target: T2, 1-deoxy-D-xylulose 5-phosphate reductoisomerase, apicoplastic (Plasmodium falciparum (isolate 3D7)) (UniProt Q8IKG4); test: Inhibition of Plasmodium falciparum DXR expressed in Escherichia coli BL21 CodonPlus (DE3)-RIL cells using DOXP as substrate at 100 uM in presence of NADPH by UV-visible spectrophotometry relative to control
T2 sequence (whole entry): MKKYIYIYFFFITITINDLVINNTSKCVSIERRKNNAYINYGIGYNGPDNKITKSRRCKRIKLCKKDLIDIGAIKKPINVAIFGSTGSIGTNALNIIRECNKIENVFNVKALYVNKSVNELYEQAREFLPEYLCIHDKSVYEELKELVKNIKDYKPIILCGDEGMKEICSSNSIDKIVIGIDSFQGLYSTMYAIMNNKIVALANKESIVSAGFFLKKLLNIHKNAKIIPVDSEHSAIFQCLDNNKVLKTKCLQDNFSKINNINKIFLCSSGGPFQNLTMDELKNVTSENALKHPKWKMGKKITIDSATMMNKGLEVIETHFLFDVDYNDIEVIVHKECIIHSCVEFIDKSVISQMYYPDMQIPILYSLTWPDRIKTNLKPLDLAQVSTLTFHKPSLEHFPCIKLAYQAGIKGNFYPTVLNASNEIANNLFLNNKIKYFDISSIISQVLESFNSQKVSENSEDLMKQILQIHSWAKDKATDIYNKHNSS
Method in brief: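 PfDXR single-point test at 100 µM inhibitor. Conditions: 0.86 µM IMAC-purified enzyme, 100 mM Tris pH 7.8, 25 mM MgCl2, 150 µM NADPH, 37 °C. Reaction was started with 144 µM DOXP, and NADPH oxidation was monitored at 340 nm. Percent remaining activity was reported; technical duplicates.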

Plasmodium falciparum [7] = test: Antiplasmodial activity against Plasmodium falciparum E1-C12 harboring with had1 mutation assessed as reduction in parasite growth by measuring DNA content after 3 days in presence of IPP by PicoGreen staining based FLUOstar omega microplate reader analysis; type: functional, organism-based; settings: time 3.0 day
Method in brief: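 IPP rescue in had1 E1-C12 parasites: 125 µM IPP was present for the whole assay. Cultures at 2% hematocrit in Albumax-supplemented RPMI, 5% O2/5% CO2, 37 °C, started at 0.5% parasitemia. Inhibitors were dosed at 1.2 nM–492.4 µM, and growth was read after 3 days by PicoGreen fluorescence. 4-parameter fit; duplicate wells, biological triplicates.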

[8] = target: T3, 1-deoxy-D-xylulose 5-phosphate reductoisomerase, apicoplastic (Plasmodium falciparum (isolate 3D7), UniProt Q8IKG4); test: Inhibition of Plasmodium falciparum DXR expressed in Escherichia coli BL21 CodonPlus (DE3)-RIL cells using DOXP as substrate in presence of NADPH by UV-visible spectrophotometry
T3 sequence (Q8IKG4 whole entry): T2 sequence (whole entry)

[9] = target: T2, 1-deoxy-D-xylulose 5-phosphate reductoisomerase, apicoplastic (Plasmodium falciparum (isolate 3D7)); test: Inhibition of Plasmodium falciparum DXR expressed in Escherichia coli BL21 CodonPlus (DE3)-RIL cells assessed as remaining activity using DOXP as substrate at 100 uM in presence of NADPH by UV-visible spectrophotometry relative to control
Method in brief: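 Recombinant His-tagged PfDXR purified by TALON affinity. Assay at 37 °C in 100 mM Tris pH 7.8, 25 mM MgCl2, 0.86 µM enzyme, 150 µM NADPH; reaction started with 144 µM DOXP. NADPH oxidation followed at 340 nm. Single inhibitor concentration 100 µM, given as percent remaining activity; technical duplicates.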

Compound	Activity [1] [%]	Activity (Plasmodium falciparum [2])	MIC [3] [µM]	IC50 at 24 h [4] [µM]	IC50 (Plasmodium falciparum [5]) [µM]	inhibition [6] [%]	Activity (Plasmodium falciparum [7])	IC50 [8] [µM]	Activity [9] [%]
CC(=O)N(CCC(c1ccc(Cl)c(Cl)c1)P(=O)(O)O)OC(C)c1ccc(C)cc1 (configuration not stated)	30.7	Active	> 101	> 200	3.53	> 90	inactive	1.21	
CC(=O)N(CCC(c1ccc(Cl)c(Cl)c1)P(=O)(O)O)OCc1ccc2ccccc2c1 (configuration not stated)	82.1		24.2 (≈ 11.7 µg/mL)		60.9				46.6
CC(=O)N(CCC(c1ccc(Cl)c(Cl)c1)P(=O)(OCOC(=O)C(C)(C)C)OCOC(=O)C(C)(C)C)OC(C)c1ccc(C(F)(F)F)cc1 (configuration not stated)			> 134		23.8				
CC(=O)N(CCC(c1ccc(Cl)c(Cl)c1)P(=O)(OCOC(=O)C(C)(C)C)OCOC(=O)C(C)(C)C)OCc1ccccc1 (configuration not stated)			9.5 (≈ 6.28 µg/mL)		41.6				
CC(=O)N(CCC(c1ccc(Cl)c(Cl)c1)P(=O)(OCOC(=O)C(C)(C)C)OCOC(=O)C(C)(C)C)OC(C)c1ccc(C)cc1 (configuration not stated)			18.2 (≈ 12.5 µg/mL)		31.9				
CC(=O)N(O)CCC(c1ccc(Cl)c(Cl)c1)P(=O)(OCOC(=O)C(C)(C)C)OCOC(=O)C(C)(C)C (configuration not stated)			8.1 (≈ 4.62 µg/mL)		13				
CC(=O)N(CCC(c1ccc(Cl)c(Cl)c1)P(=O)(O)O)OCc1ccc(-c2ccccc2)cc1 (configuration not stated)	93.9		23.1 (≈ 11.7 µg/mL)		86.4				27
CC(=O)N(CCC(c1ccc(Cl)c(Cl)c1)P(=O)(O)O)OCc1ccccc1 (configuration not stated)	34.2		> 214		31.5				26.7
CC(=O)N(CCC(c1ccc(Cl)c(Cl)c1)P(=O)(O)O)OC(C)c1ccc(C(F)(F)F)cc1 (configuration not stated)	59.6		> 91		79.2				74.7
CC(=O)N(CCC(c1ccc(Cl)c(Cl)c1)P(=O)(OCOC(=O)C(C)(C)C)OCOC(=O)C(C)(C)C)OC(C)c1ccc(Cl)cc1 (configuration not stated)			13.3 (≈ 9.43 µg/mL)		30.1				
CC(=O)N(CCC(c1ccc(Cl)c(Cl)c1)P(=O)(O)O)OCc1ccc(C(C)C)cc1 (configuration not stated)	80.9		12.3 (≈ 5.83 µg/mL)		68.7	> 90		26.5	
CC(=O)N(CCC(c1ccc(Cl)c(Cl)c1)P(=O)(O)O)OCc1ccc(-c2ccc(C(C)C)cc2)cc1 (configuration not stated)	63.2		45 (≈ 24.8 µg/mL)		38.1				56.1
CC(=O)N(CCC(c1ccc(Cl)c(Cl)c1)P(=O)(OCOC(=O)C(C)(C)C)OCOC(=O)C(C)(C)C)OCc1ccc(C(C)C)cc1 (configuration not stated)			17.8 (≈ 12.5 µg/mL)		13.9				
CC(=O)N(CCC(c1ccc(Cl)c(Cl)c1)P(=O)(OCOC(=O)C(C)(C)C)OCOC(=O)C(C)(C)C)OC(C)c1ccc(F)cc1 (configuration not stated)			6.6 (≈ 4.57 µg/mL)		21.2				
CC(=O)N(CCC(c1ccc(Cl)c(Cl)c1)P(=O)(O)O)OCCCCc1ccccc1 (configuration not stated)	99.1		3.1 (≈ 1.47 µg/mL)		63.3				25.6
CC(=O)N(CCC(c1ccc(Cl)c(Cl)c1)P(=O)(O)O)OC(C)c1ccc(Cl)cc1 (configuration not stated)	66.2		72 (≈ 34.6 µg/mL)		68.6	> 90		20.4	
CC(=O)N(O)CCC(c1ccc(Cl)c(Cl)c1)P(=O)(O)O (configuration not stated)	15.7		> 266		18.6	> 90		13.6	
CC(=O)N(CCC(c1ccc(Cl)c(Cl)c1)P(=O)(OCOC(=O)C(C)(C)C)OCOC(=O)C(C)(C)C)OCc1ccc(Br)cc1 (configuration not stated)			8.5 (≈ 6.29 µg/mL)		34.8				
CC(=O)N(CCC(c1ccc(Cl)c(Cl)c1)P(=O)(OCOC(=O)C(C)(C)C)OCOC(=O)C(C)(C)C)OCCCCc1ccccc1 (configuration not stated)			17.8 (≈ 12.5 µg/mL)		13.9				
CC(=O)N(CCC(c1ccc(Cl)c(Cl)c1)P(=O)(OCOC(=O)C(C)(C)C)OCOC(=O)C(C)(C)C)OCc1ccc(-c2ccccc2)cc1 (configuration not stated)			17 (≈ 12.5 µg/mL)		8.78				
CC(=O)N(CCC(c1ccc(Cl)c(Cl)c1)P(=O)(OCOC(=O)C(C)(C)C)OCOC(=O)C(C)(C)C)OC(C)c1ccccc1 (configuration not stated)			3.9 (≈ 2.63 µg/mL)		5.22				
CC(=O)N(CCC(c1ccc(Cl)c(Cl)c1)P(=O)(OCOC(=O)C(C)(C)C)OCOC(=O)C(C)(C)C)OCc1ccc(-c2ccc(C(C)C)cc2)cc1 (configuration not stated)			> 128		14.9				
COc1ccc(C(C)ON(CCC(c2ccc(Cl)c(Cl)c2)P(=O)(OCOC(=O)C(C)(C)C)OCOC(=O)C(C)(C)C)C(C)=O)cc1 (configuration not stated)		Active	6.5 (≈ 4.58 µg/mL)	> 140	0.37		inactive		
CC(=O)N(CCC(c1ccc(Cl)c(Cl)c1)P(=O)(O)O)OC(C)c1ccccc1 (configuration not stated)	64.6		> 208		3.6	> 90		16.8	
CC(=O)N(CCC(c1ccc(Cl)c(Cl)c1)P(=O)(O)O)OCc1ccc(Br)cc1 (configuration not stated)	72.3		> 92		67.8				53.1
CC(=O)N(CCC(c1ccc(Cl)c(Cl)c1)P(=O)(OCOC(=O)C(C)(C)C)OCOC(=O)C(C)(C)C)OCc1ccc2ccccc2c1 (configuration not stated)			8.8 (≈ 6.25 µg/mL)		14				

From ChEMBL document CHEMBL5576114, “Inhibition of DXR in the MEP pathway with lipophilic N-alkoxyaryl FR900098 analogs” (RSC Med Chem, 2024)
